pIC50: −log10 of the molar value. Values after ≈ are worked out from the molar mass of the structure shown. Active and inactive are the calls of the source. The rule behind the calls is not given here.
Tests used:
Staphylococcus aureus [1] = test: Antimicrobial activity against Staphylococcus aureus ATCC 6538 at 100 ug/disk after 48 hrs; assay type: functional; settings: ATCC 6538, 48 h, read-out: IZ
Staphylococcus aureus [2] = test: Antimicrobial activity against Staphylococcus aureus ATCC 6538 after 24 hrs by broth dilution assay; assay type: functional; settings: ATCC 6538, 24 h
Streptococcus mutans = test: Antimicrobial activity against Streptococcus mutans ATCC 25175 at 100 ug/disk after 24 hrs; assay type: functional, organism-based
Procedure, shortened: (§1)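 Bacteria were grown on Mueller-Hinton agar. 6 mm paper disks carrying 100 µg compound were placed on the agar surface and plates were incubated at 37 °C for 24 h. The read-out was the presence and diameter of the inhibition zone, with a ciprofloxacin disk (100 µg) as reference.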

Enterococcus faecalis = test: Antimicrobial activity against Enterococcus faecalis ATCC 19433 at 100 ug/disk after 24 hrs; assay type: functional, organism-based; procedure, shortened: as §1
Micrococcus luteus = test: Antimicrobial activity against Sarcina lutea CMCC B28001 at 100 ug/disk after 24 hrs; assay type: functional, organism-based; procedure, shortened: as §1
HeLa = test: Growth inhibition of human HeLa cells after 4 hrs by MTT assay; assay type: functional, cell-based
Procedure, shortened: (§2)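 MTT viability: 10⁴ cells/well attached overnight, then exposed to serial dilutions (from a 10 mg/mL DMSO stock) in medium, with 0.2% DMSO vehicle, for 4 h at 37 °C, 5% CO₂. Medium was then changed to fresh DMEM, followed by MTT (0.5 mg/mL) for 3 h at 37 °C in the dark. Formazan was dissolved in DMSO and read at 540 nm to give IC50.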

HCT-116 = test: Growth inhibition of human HCT116 cells after 4 hrs by MTT assay; assay type: functional, cell-based; settings: HCT-116, 4 h; procedure, shortened: as §2
Geotrichum candidum = test: Antifungal activity against Geotrichum candidum AS2.498 at 100 ug/disk after 48 hrs
Candida albicans = test: Antifungal activity against Candida albicans ATCC 10231 at 100 ug/disk after 48 hrs
Aspergillus fumigatus = test: Antifungal activity against Aspergillus fumigatus ATCC 10894 at 100 ug/disk after 48 hrs

Row | Compound | zone of inhibition at 100 µg/disc (Staphylococcus aureus [1]) | MIC (Staphylococcus aureus [2]) | Activity (Streptococcus mutans) | Activity (Enterococcus faecalis) | Activity (Micrococcus luteus) | pIC50 (HeLa) | pIC50 (HCT-116) | Activity (Geotrichum candidum) | Activity (Candida albicans) | Activity (Aspergillus fumigatus)
1 | O=C(O)c1cn(C2CC2)c2cc(N3CCNCC3)c(F)cc2c1=O [CIPROFLOXACIN] | 35 mm | – | – | – | – | – | – | – | – | –
2 | COC1=C(c2ccc(OC)cc2)C(=O)[C@H](O)[C@@](O)(c2ccc(OC)cc2)C1 [GLIOCLADININ A] | 15 mm | 270 µM (≈ 100 µg/mL) | inactive | inactive | inactive | 4.27 | < 3.57 | inactive | inactive | inactive
3 | COc1ccc(-c2cc(O)c(-c3ccc(OC)cc3)c(O)c2O[C@@H]2O[C@H](CO)[C@@H](O)[C@H](O)[C@H]2O)cc1 [GLIOCLADININ B] | 20 mm | 130 µM (≈ 65.1 µg/mL) | inactive | inactive | inactive | 4.40 | 4.10 | inactive | inactive | inactive
